Data: ChEMBL document CHEMBL1157638, “Fluorescent epigenetic small molecule induces expression of the tumor suppressor ras-association domain family 1A and inhibits human prostate xenograft” (J Med Chem, 2010)
Active and inactive are the calls of the source. No cut-off for these calls is given here.

Key:
[1] = test system: 786-0; assay: Growth inhibition of human 786-0 cells assessed as cell growth at 10 nM relative to untreated control; type: functional; conditions: read-out: Activity
[2] = biological target: DNA (cytosine-5)-methyltransferase 1 (Homo sapiens) (UniProt P26358); assay: Inhibition of DNA methyltransferase activity in human PC3 cells at 2 uM after 3 days; type: cell-based; conditions: PC-3
Method in brief: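 PC-3 cells in complete growth medium treated 3 days with compound, then harvested. Nuclear extracts prepared by kit protocol, and DNMT activity measured with a commercial DNMT activity kit against untreated cells. Mean of three independent experiments ± SEM.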

[3] = test system: IGROV-1; assay: Growth inhibition of human IGROV1 cells assessed as cell growth at 100 nM relative to untreated control; type: functional; conditions: read-out: Activity
[4] = test system: MDA-MB-435; assay: Growth inhibition of human MDA-MB-435 cells assessed as cell growth at 100 nM relative to untreated control; type: functional; conditions: read-out: Activity

Chain of DNA (cytosine-5)-methyltransferase 1 (Homo sapiens) (P26358 whole entry): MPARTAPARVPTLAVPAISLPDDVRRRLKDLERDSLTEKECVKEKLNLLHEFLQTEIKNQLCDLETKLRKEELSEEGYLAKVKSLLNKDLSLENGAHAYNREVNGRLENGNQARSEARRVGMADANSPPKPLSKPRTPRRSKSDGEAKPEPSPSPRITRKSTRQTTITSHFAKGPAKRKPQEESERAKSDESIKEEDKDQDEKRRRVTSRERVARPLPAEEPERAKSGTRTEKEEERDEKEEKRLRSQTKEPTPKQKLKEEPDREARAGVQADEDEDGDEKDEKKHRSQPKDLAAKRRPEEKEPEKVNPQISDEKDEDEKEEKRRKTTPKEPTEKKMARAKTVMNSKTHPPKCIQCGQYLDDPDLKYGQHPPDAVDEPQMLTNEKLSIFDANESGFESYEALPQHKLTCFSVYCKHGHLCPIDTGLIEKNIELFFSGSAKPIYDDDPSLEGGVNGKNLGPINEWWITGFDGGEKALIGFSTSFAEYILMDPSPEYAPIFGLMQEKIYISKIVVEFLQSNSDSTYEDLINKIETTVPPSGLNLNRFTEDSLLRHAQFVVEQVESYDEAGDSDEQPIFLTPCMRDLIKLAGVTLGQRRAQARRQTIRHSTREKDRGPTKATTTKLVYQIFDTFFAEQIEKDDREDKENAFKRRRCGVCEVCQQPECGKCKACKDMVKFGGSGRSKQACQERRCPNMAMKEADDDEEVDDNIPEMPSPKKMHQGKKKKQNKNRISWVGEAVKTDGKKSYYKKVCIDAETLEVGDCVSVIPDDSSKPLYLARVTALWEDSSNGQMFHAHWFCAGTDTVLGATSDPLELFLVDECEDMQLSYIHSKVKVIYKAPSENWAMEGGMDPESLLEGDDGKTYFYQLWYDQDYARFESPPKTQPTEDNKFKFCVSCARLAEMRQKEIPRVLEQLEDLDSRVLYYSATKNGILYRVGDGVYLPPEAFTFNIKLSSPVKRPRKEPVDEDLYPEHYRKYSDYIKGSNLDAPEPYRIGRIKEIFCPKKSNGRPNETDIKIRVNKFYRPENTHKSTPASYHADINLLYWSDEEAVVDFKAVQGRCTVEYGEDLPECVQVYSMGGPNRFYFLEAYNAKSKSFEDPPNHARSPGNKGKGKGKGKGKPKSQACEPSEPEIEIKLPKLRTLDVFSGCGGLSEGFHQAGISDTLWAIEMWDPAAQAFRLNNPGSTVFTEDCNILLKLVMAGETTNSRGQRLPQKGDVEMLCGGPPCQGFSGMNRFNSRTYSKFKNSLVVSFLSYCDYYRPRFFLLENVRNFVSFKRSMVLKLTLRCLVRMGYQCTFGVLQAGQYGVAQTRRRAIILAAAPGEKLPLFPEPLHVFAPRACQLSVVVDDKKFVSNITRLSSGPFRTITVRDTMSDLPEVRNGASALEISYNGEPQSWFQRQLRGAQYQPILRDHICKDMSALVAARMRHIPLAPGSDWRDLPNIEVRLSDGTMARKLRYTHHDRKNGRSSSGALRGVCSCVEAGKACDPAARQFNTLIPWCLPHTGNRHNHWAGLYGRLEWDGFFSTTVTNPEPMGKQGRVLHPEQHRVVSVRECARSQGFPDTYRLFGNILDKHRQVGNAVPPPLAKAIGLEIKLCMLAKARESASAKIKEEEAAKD

In the case of COc1ccc2c(c1)[nH]c1c(C)c(OS(=O)(=O)c3cccc4c(N(C)C)cccc34)ccc12, the growth at 0.01 µM [1] is reported as 103%, the Activity [2] is reported as “Active” and the growth at 0.1 µM [3] is reported as 98%. For the same compound, the growth at 0.1 µM [4] was 83%.
